ChEMBL document CHEMBL4339192, “De Novo Designed Amphipathic α-Helical Antimicrobial Peptides Incorporating Dab and Dap Residues on the Polar Face To Treat the Gram-Negative Pathogen, Acinetobacter baumannii” (J Med Chem, 2019)
Values after ≈ are worked out from the molar mass of the structure shown. Where a SMILES comes first, the peptide text is derived from it. [ ]: non-standard residue; d: D form. Dab = NCC[C@H](N)C(=O)O

Tests used:
[1] = system: Acinetobacter baumannii; assay: Antibacterial activity against Acinetobacter baumannii 649 measured after 24 hrs in presence of 25% human serum by microtiter dilution method; assay type: functional; settings: Acinetobacter baumannii, 649, 24 h
Outline: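 Blood strain 649 was tested by MH broth microdilution with and without 25% (v/v) human serum added to the medium. The test used a final inoculum of 5 × 10^5 cfu/mL and incubation at 37 °C. The ratio is the MIC in serum over the MIC in MH alone.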

[2] = Therapeutic index, ratio of HC50 for human RBC to MIC for polymyxin B/colistin-resistant Acinetobacter baumannii M89963; assay type: toxicity; settings: human red blood cells, read-out: TI
Outline: (§1)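 T.I. = HC50/MIC. For HC50, peptide (quantified by amino acid analysis) was two-fold serially diluted over 12 concentrations up to 1000 μg/mL. It was incubated with 1% fresh human erythrocytes in PBS, pH 7.4, for 18 h at 37 °C. After 800g centrifugation, hemoglobin was read at 570 nm against water (100%) and no-peptide (0%) controls. HC50 came from a lysis-versus-concentration plot, average of 3 replicates.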

[3] = system: Acinetobacter baumannii; assay: Antibacterial activity against Acinetobacter baumannii 649 measured after 24 hrs by microtiter dilution method; assay type: functional; settings: Acinetobacter baumannii, 649, 24 h
Outline: (§2)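 Broth microdilution in Mueller-Hinton (MH) medium. […] Plates were incubated 24 h at 37 °C. MIC was the lowest peptide concentration that inhibited growth, based on three sets of replicates.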

[4] = Therapeutic index, ratio of HC50 for human RBC to MIC for polymyxin B/colistin-resistant Acinetobacter baumannii M89955; assay type: toxicity; settings: human red blood cells, read-out: TI; outline: as §1
[5] = Therapeutic index, ratio of HC50 for human RBC to MIC for polymyxin B/colistin-resistant Acinetobacter baumannii M89953; assay type: toxicity; settings: human red blood cells, read-out: TI; outline: as §1
[6] = Therapeutic index, ratio of HC50 for human RBC to MIC for polymyxin B/colistin-resistant Acinetobacter baumannii M89951; assay type: toxicity; settings: human red blood cells, read-out: TI; outline: as §1
[7] = Therapeutic index, ratio of HC50 for human RBC to MIC for polymyxin B/colistin-resistant Acinetobacter baumannii M89952; assay type: toxicity; settings: human red blood cells, read-out: TI; outline: as §1
[8] = Therapeutic index, ratio of HC50 for human RBC to MIC for polymyxin B/colistin-resistant Acinetobacter baumannii M89949; assay type: toxicity; settings: human red blood cells, read-out: TI; outline: as §1
[9] = Hemolytic activity against human RBC measured after 18 hrs by spectrophotometric method; assay type: ADME, cell-based, Erythrocyte; settings: human red blood cells (erythrocytes)
Outline: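 Peptide (amount by amino acid analysis), two-fold serial dilutions at 12 concentrations up to 1000 μg/mL, with 1% human erythrocytes in PBS pH 7.4, 37 °C, 18 h. Unlysed cells removed by centrifugation (800g); hemoglobin read at 570 nm. Water-lysed cells = 100%, no-peptide cells = 0%. HC50 from plot of % lysis vs concentration (μM), average of 3 replicates.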

[10] = Therapeutic index, ratio of HC50 for human RBC to MIC for polymyxin B/colistin-resistant Acinetobacter baumannii M89941; assay type: toxicity; settings: human red blood cells, read-out: TI; outline: as §1
[11] = system: Acinetobacter baumannii; assay: Antibacterial activity against Acinetobacter baumannii isolate 1001611 measured after 24 hrs by microtiter dilution method; assay type: functional; settings: isolate 1001611, 24 h; outline: as §2
[12] = system: Acinetobacter baumannii; assay: Antibacterial activity against Acinetobacter baumannii isolate 1007660 measured after 24 hrs by microtiter dilution method; assay type: functional; settings: isolate 1007660, 24 h; outline: as §2
[13] = system: Acinetobacter baumannii; assay: Antibacterial activity against Acinetobacter baumannii isolate 1021371 measured after 24 hrs by microtiter dilution method; assay type: functional; settings: isolate 1021371, 24 h; outline: as §2
[14] = system: Acinetobacter baumannii; assay: Antibacterial activity against Acinetobacter baumannii isolate 952654 measured after 24 hrs by microtiter dilution method; assay type: functional; settings: isolate 952654, 24 h; outline: as §2
[15] = system: Acinetobacter baumannii; assay: Antibacterial activity against Acinetobacter baumannii isolate 9383370 measured after 24 hrs by microtiter dilution method; assay type: functional; settings: isolate 9383370, 24 h; outline: as §2
[16] = system: Acinetobacter baumannii; assay: Antibacterial activity against Acinetobacter baumannii isolate 961997 measured after 24 hrs by microtiter dilution method; assay type: functional; settings: isolate 961997, 24 h; outline: as §2
[17] = system: Acinetobacter baumannii; assay: Antibacterial activity against Acinetobacter baumannii isolate 1002956 measured after 24 hrs by microtiter dilution method; assay type: functional; settings: isolate 1002956, 24 h; outline: as §2
[18] = system: Acinetobacter baumannii; assay: Antibacterial activity against Acinetobacter baumannii isolate 977751 measured after 24 hrs by microtiter dilution method; assay type: functional; settings: isolate 977751, 24 h; outline: as §2
[19] = system: Acinetobacter baumannii; assay: Antibacterial activity against Acinetobacter baumannii isolate 1035166 measured after 24 hrs by microtiter dilution method; assay type: functional; settings: isolate 1035166, 24 h; outline: as §2
[20] = system: Acinetobacter baumannii; assay: Antibacterial activity against Acinetobacter baumannii isolate 1010282 measured after 24 hrs by microtiter dilution method; assay type: functional; settings: isolate 1010282, 24 h; outline: as §2
[21] = system: Acinetobacter baumannii; assay: Antibacterial activity against Acinetobacter baumannii isolate 1010245 measured after 24 hrs by microtiter dilution method; assay type: functional; settings: isolate 1010245, 24 h; outline: as §2
[22] = system: Acinetobacter baumannii; assay: Antibacterial activity against Acinetobacter baumannii isolate 1017395 measured after 24 hrs by microtiter dilution method; assay type: functional; settings: isolate 1017395, 24 h; outline: as §2
[23] = system: Acinetobacter baumannii; assay: Antibacterial activity against Acinetobacter baumannii isolate 968886 measured after 24 hrs by microtiter dilution method; assay type: functional; settings: isolate 968886, 24 h; outline: as §2
[24] = system: Acinetobacter baumannii; assay: Antibacterial activity against Acinetobacter baumannii isolate 964304 measured after 24 hrs by microtiter dilution method; assay type: functional; settings: isolate 964304, 24 h; outline: as §2
[25] = system: Acinetobacter baumannii; assay: Antibacterial activity against Acinetobacter baumannii isolate 963659 measured after 24 hrs by microtiter dilution method; assay type: functional; settings: isolate 963659, 24 h; outline: as §2
[26] = system: Acinetobacter baumannii; assay: Antibacterial activity against Acinetobacter baumannii isolate 963618 measured after 24 hrs by microtiter dilution method; assay type: functional; settings: isolate 963618, 24 h; outline: as §2
[27] = system: Acinetobacter baumannii; assay: Antibacterial activity against Acinetobacter baumannii isolate 1018887 measured after 24 hrs by microtiter dilution method; assay type: functional; settings: isolate 1018887, 24 h; outline: as §2
[28] = system: Acinetobacter baumannii; assay: Antibacterial activity against Acinetobacter baumannii isolate 1035794 measured after 24 hrs by microtiter dilution method; assay type: functional; settings: isolate 1035794, 24 h; outline: as §2
[29] = system: Acinetobacter baumannii; assay: Antibacterial activity against Acinetobacter baumannii isolate 981650 measured after 24 hrs by microtiter dilution method; assay type: functional; settings: isolate 981650, 24 h; outline: as §2
[30] = system: Acinetobacter baumannii; assay: Antibacterial activity against Acinetobacter baumannii isolate 965463 measured after 24 hrs by microtiter dilution method; assay type: functional; settings: isolate 965463, 24 h; outline: as §2
[31] = system: Acinetobacter baumannii; assay: Antibacterial activity against polymyxin B/colistin-resistant Acinetobacter baumannii M89963 measured after 24 hrs by microtiter dilution method; assay type: functional; settings: M89963, 24 h; outline: as §2
[32] = system: Acinetobacter baumannii; assay: Antibacterial activity against polymyxin B/colistin-resistant Acinetobacter baumannii M89955 measured after 24 hrs by microtiter dilution method; assay type: functional; settings: M89955, 24 h; outline: as §2
[33] = system: Acinetobacter baumannii; assay: Antibacterial activity against polymyxin B/colistin-resistant Acinetobacter baumannii M89953 measured after 24 hrs by microtiter dilution method; assay type: functional; settings: M89953, 24 h; outline: as §2
[34] = system: Acinetobacter baumannii; assay: Antibacterial activity against polymyxin B/colistin-resistant Acinetobacter baumannii M89952 measured after 24 hrs by microtiter dilution method; assay type: functional; settings: M89952, 24 h; outline: as §2
[35] = system: Acinetobacter baumannii; assay: Antibacterial activity against polymyxin B/colistin-resistant Acinetobacter baumannii M89951 measured after 24 hrs by microtiter dilution method; assay type: functional; settings: M89951, 24 h; outline: as §2
[36] = system: Acinetobacter baumannii; assay: Antibacterial activity against polymyxin B/colistin-resistant Acinetobacter baumannii M89949 measured after 24 hrs by microtiter dilution method; assay type: functional; settings: M89949, 24 h; outline: as §2
[37] = system: Acinetobacter baumannii; assay: Antibacterial activity against polymyxin B/colistin-resistant Acinetobacter baumannii M89941 measured after 24 hrs by microtiter dilution method; assay type: functional; settings: M89941, 24 h; outline: as §2

Work on CC(=O)N[C@H](CCCCN)C(=O)N[C@H](CC(C)C)C(=O)N[C@@H](CCN)C(=O)N[C@H](CO)C(=O)N[C@H](CC(C)C)C(=O)N[C@H](CC(C)C)C(=O)N[C@@H](CCN)C(=O)N[C@@H](C(=O)N[C@H](CC(C)C)C(=O)N[C@H](CO)C(=O)N[C@@H](CCN)C(=O)N[C@H](C)C(=O)N[C@H](CCCCN)C(=O)N[C@H](C)C(=O)N[C@H](C)C(=O)N[C@H](CCCCN)C(=O)N[C@H](CC(C)C)C(=O)N[C@@H](CCN)C(=O)N[C@@H](C(=O)N[C@H](CC(C)C)C(=O)N[C@H](CC(C)C)C(=O)N[C@@H](CCN)C(=O)N[C@H](C)C(=O)N[C@H](CC(C)C)C(=O)N[C@H](CO)C(=O)N[C@H](CO)C(N)=O)[C@H](C)O)[C@H](C)O (Ac-[dK][dL][Dab][dS][dL][dL][Dab][dT][dL][dS][Dab][dA][dK][dA][dA][dK][dL][Dab][dT][dL][dL][Dab][dA][dL][dS][dS]-NH2) yielded an MIC [1] of 0.7 µM, a selectivity ratio [2] greater than 1010 and an MIC [3] of 0.4 µM (≈ 1.07 µg/mL). The selectivity ratio [4] was greater than 1010, the selectivity ratio [5] was greater than 1010 and the selectivity ratio [6] was greater than 1010. The selectivity ratio [7] was greater than 1010, the selectivity ratio [8] was greater than 1010 and the HC50 at 18 h [9] was greater than 708 µM. It also gave a selectivity ratio [10] greater than 1010, an MIC [11] of 0.4 µM (≈ 1.07 µg/mL) and an MIC [12] of 0.4 µM (≈ 1.07 µg/mL). It also gave an MIC [13] of 0.4 µM (≈ 1.07 µg/mL), an MIC [14] of 0.4 µM (≈ 1.07 µg/mL) and an MIC [15] of 0.7 µM (≈ 1.88 µg/mL). The MIC [16] was 1.5 µM (≈ 4.03 µg/mL), the MIC [17] was 0.4 µM (≈ 1.07 µg/mL) and the MIC [18] was 0.7 µM (≈ 1.88 µg/mL). For the same compound, the MIC [19] was 0.7 µM (≈ 1.88 µg/mL), the MIC [20] was 0.7 µM (≈ 1.88 µg/mL) and the MIC [21] was 0.4 µM (≈ 1.07 µg/mL). The MIC [22] was 0.7 µM (≈ 1.88 µg/mL), the MIC [23] was 0.7 µM (≈ 1.88 µg/mL) and the MIC [24] was 0.7 µM (≈ 1.88 µg/mL). It also gave an MIC [25] of 0.7 µM (≈ 1.88 µg/mL), an MIC [26] of 0.4 µM (≈ 1.07 µg/mL) and an MIC [27] of 0.7 µM (≈ 1.88 µg/mL). For the same compound, the MIC [28] was 0.7 µM (≈ 1.88 µg/mL), the MIC [29] was 0.4 µM (≈ 1.07 µg/mL) and the MIC [30] was 0.7 µM (≈ 1.88 µg/mL). It also gave an MIC [31] of 0.7 µM (≈ 1.88 µg/mL), an MIC [32] of 0.7 µM (≈ 1.88 µg/mL) and an MIC [33] of 1.4 µM (≈ 3.76 µg/mL). For the same compound, the MIC [34] was 0.7 µM (≈ 1.88 µg/mL), the MIC [35] was 0.7 µM (≈ 1.88 µg/mL) and the MIC [36] was 0.7 µM (≈ 1.88 µg/mL). For the same compound, the MIC [37] was 0.4 µM (≈ 1.07 µg/mL).
